Measurements of several laboratories.
Target: Tyrosine-protein kinase receptor TYRO3 (TYRO3, Homo sapiens, UniProt Q06418)

| Structure (SMILES) | observed | mode | method | tested at | endpoint | result |
| --- | --- | --- | --- | --- | --- | --- |
| O=C(O)c1cc(-c2ccc(C3CCNCC3)cc2)c2ccc(-c3ccc(C(F)(F)F)cc3)cc2c1 | cell-free assay |  | competition with immobilised ligand | 1 µM | remaining binding | 100% |
| Oc1cccc(-c2nc(N3CCOCC3)c3oc4ncccc4c3n2)c1 | cell-free assay |  |  | 0.5 µM | remaining signal | 102% |
| CCCOc1ccc([C@H]2[C@H](C(=O)O)[C@@H](c3ccc4c(c3)OCO4)CN2CC(=O)Nc2c(CC)cccc2CC)cc1 | cell-free assay |  | competition with immobilised ligand | 1 µM | remaining binding | 100% |
| CCN(CC)c1ccc(C2=NNC(=O)CC2C)cc1[N+](=O)[O-] (centres unmarked) | enzyme activity | inhibitor |  | 10 µM | remaining activity | 95% |
| O=C(N1CCS(=O)(=O)CC1)N1C[C@H](c2ccc(OC(F)(F)F)cc2)C[C@H](c2nc(C3CC3)no2)C1 | cell-free assay |  | competition with immobilised ligand | 1 µM | remaining binding | 98% |
| CC1CCCN1c1nccc(-c2cnn3ncccc23)n1 (centres unmarked) | binding |  |  | 1 µM | remaining binding | 79% |
| CCC(=O)N[C@H]1CC[C@@H](C(=O)N(C)c2ccc(-c3nc4ccccc4o3)cc2)C1 | cell-free assay |  | competition with immobilised ligand | 1 µM | remaining binding | 92% |
| Cn1c2c(Cl)c(Cl)ccc2c2cn[nH]c(=O)c21 | thermal stability |  | DSF | 10 µM | ΔTm | 1 °C |
| CC(C)(C)c1nc(-c2cccc(NS(=O)(=O)c3c(F)cccc3F)c2F)c(-c2ccnc(N)n2)s1 | enzyme activity | inhibitor | radiometric | 1 µM | remaining activity | 90% |
| O=C1NC(=O)c2cc(Nc3ccc(F)cc3)c(Nc3ccc(F)cc3)cc21 | cell-free assay |  |  | 0.5 µM | remaining signal | 94.8% |
| C[C@@]1(Cc2ccc(C#N)cc2)C(=O)N(c2cc(Cl)cc(Cl)c2)c2ncc(C(=O)NC3(c4nc(C5CCC5)no4)CC3)n21 | cell-free assay |  | competition with immobilised ligand | 1 µM | remaining binding | 100% |
| O=C(Nc1cnn(-c2csc(C(=O)NC3COC3)c2)c1)Nc1ccccc1Cl | enzyme activity | inhibitor |  | 5 µM | remaining activity | 75.4% |
| Cc1ccc(Nc2nccc(N(C)c3ccc4c(C)n(C)nc4c3)n2)cc1S(N)(=O)=O | cell-free assay |  |  | 0.3 µM | inhibition | 26% |
| N#CCCc1ccc2c(c1)-c1[nH]c3ccc([N+](=O)[O-])cc3c1CC(=O)N2 | cell-free assay |  |  | 0.5 µM | remaining signal | 94.8% |
| Cc1c[nH]c2nccc(Oc3c(F)cc(Nc4cc(Cl)nc(N)n4)cc3F)c12 | cell-free assay |  | competition with immobilised ligand | 0.1 µM | remaining binding | 100% |
| CCN(CC)CCNC(=O)c1c(C)[nH]c(/C=C2\C(=O)Nc3ccc(F)cc32)c1C | cell-free assay |  |  | 0.3 µM | inhibition | 72% |
| COc1cc2ncnc(Nc3ccc(Oc4ccccc4)c(C)c3C)c2cc1OC | enzyme activity | inhibitor |  | 1 µM | inhibition | 25% |
| CN1CCC2(CC1)NC(=O)c1c(c3ccc(Cl)c(Cl)c3n1C)C2C#N (racemic) | thermal stability |  | DSF | 10 µM | ΔTm | 0.7 °C |
| CCCS(=O)(=O)Nc1ccc(F)c(C(=O)c2c[nH]c3ncc(-c4ccc(Cl)cc4)cc23)c1F | enzyme activity | inhibitor |  | 1 µM | inhibition | < 10% |
| Nc1ncnc2occ(-c3ccc(NC(=O)Nc4cc(C(F)(F)F)ccc4F)cc3)c12 | cell-free assay |  |  | 20 µM | remaining signal | 2% |
| O=C(Nc1cnn(-c2csc(C(=O)NC3COC3)c2)c1)Nc1c(F)cccc1Cl | enzyme activity | inhibitor |  | 5 µM | remaining activity | 68.4% |
| Cn1cc(Cl)c2c(Oc3c(F)cc(Nc4cc(Cl)nc(N)n4)cc3F)ccnc21 | cell-free assay |  | competition with immobilised ligand | 0.1 µM | remaining binding | 80% |
| Cn1c2c(c3ccccc31)C(C#N)C(C)(C)NC2=O (centres unmarked) | thermal stability |  | DSF | 10 µM | ΔTm | -0.1 °C |
| C=CC(=O)Nc1cc(Nc2nccc(Nc3cc(Cl)c(F)cc3C(C)(C)O)n2)c(OC)cc1N1CC[C@@H](N(C)C)C1 | enzyme activity | inhibitor |  | 1 µM | inhibition | 5% |
| COc1cc2nccc(Oc3ccc(NC(=O)c4c5n(n(-c6ccc(F)cc6)c4=O)CCCC5)cc3)c2cc1OC | enzyme activity | inhibitor |  | 0.1 µM | inhibition | 71% |
| O=C1CCc2cc(Nc3cc(OC4CCOCC4)c([N+](=O)[O-])cc3Cl)ccc2N1 | cell-free assay |  | competition with immobilised ligand | 1 µM | remaining binding | 100% |
| CC(C)(O)[C@H]1CC[C@H](Nc2ccc3ncc(-c4cccc(C(F)(F)F)c4)n3n2)CC1 | enzyme activity | inhibitor |  | 1 µM | remaining activity | 22.3% |
| CCOc1cc(-c2nncn2C)ccc1Nc1ncc2cc(C)nc(NCC(C)(C)C)c2n1 | enzyme activity | inhibitor | FRET | 1 µM | inhibition | 19% |
| Cc1cnc(NC2CCOCC2)nc1-n1cnc(C(=O)NC(CN)c2cc(F)cc(Cl)c2)c1 (centres unmarked) | enzyme activity | inhibitor | radiometric | 1 µM | remaining activity | 118% |
